# This is a sample that favours compounds with a hit; in the whole collection about 6.4% have one here.
# EBV gp42 inh = Epstein-Barr virus gp42 inhibitors, primary screen, biochemical, uHTS, fluorescence polarization; inhibition, % (tested at 21.74 µM); Fluorescence polarization binding assay, mP read-out; 220,000 compounds, 0.42% hits; in the data active = inhibition above about 50%
# Target sequence (Q1HVG2 whole entry, looked up): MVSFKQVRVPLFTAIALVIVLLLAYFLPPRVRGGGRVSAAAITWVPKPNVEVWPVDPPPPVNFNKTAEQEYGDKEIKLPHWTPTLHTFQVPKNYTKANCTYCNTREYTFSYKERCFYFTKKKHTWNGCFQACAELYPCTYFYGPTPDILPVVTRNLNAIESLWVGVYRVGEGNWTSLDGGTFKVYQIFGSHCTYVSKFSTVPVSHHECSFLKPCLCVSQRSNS
# WT yeast gro inh = growth inhibition of WT strain, primary screen, mitochondrial fusion inhibitor project, WT and mutant strains, chemical genetic; 190,000 compounds, 2.1% hits; mitochondrial fusion phenotypic screen; AID 1362, 2008; inhibition, % at 10 µM; in the data active = inhibition above about 58%; tested in S. cerevisiae
# MPTP block = mitochondrial permeability transition pore inhibitors, primary screen, biochemical, isolated mouse mitochondria, absorbance; Ca2+ swelling absorbance, 30 min; inhibition, % at 10 µM; 360,000 compounds, 1.4% hits; AID 602449, 2012;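 active = inhibition of 50% or more, scaled per plate between neutral and stimulator controls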;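 note: 0% = DMSO wells given calcium and 100% = 1 mM EGTA wells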
# GRIN3A LBD mod = binders of NR3A ligand-binding domain, primary screen, biophysical, differential scanning fluorimetry, uHTS; Glutamate receptor ionotropic, NMDA 3A (GRIN3A) ligand-binding domain; NR3A LBD differential scanning fluorimetry, Tm shift; 0% = protein alone, 100% = glycine-bound protein; Tm shift relative to glycine control, % at 25 µM; 340,000 compounds, 2.5% hits;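 active = melting temperature shift of at least 10% of the positive control shift, at one fixed dose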
# Tb MetRS inh = T. brucei MetRS inhibitors, primary screen, biochemical, luminescence | methionyl-tRNA synthetase (Trypanosoma brucei brucei) | purified T. brucei MetRS, ATP depletion, Kinase-Glo luminescence | inhibition, % at 11.9 µM | 360,000 compounds, 0.4% hits | AID 624268, 2012;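 active = inhibition above a per-plate cutoff of the control wells' mean inhibition plus 3 SD, cut at about 5.5% in these data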;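 note: 0% = DMSO wells median and 100% = median of wells with control inhibitor compound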
#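 Dosing: 11.9 µM compound single dose, 0.9% DMSO; Assay system: purified T. brucei MetRS enzyme; Measured by: Kinase-Glo luciferase luminescence reporting remaining unconsumed ATP; Schedule: 15 min plus 2 h at 25 °C.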
# CHOP inhibitor = inhibitors of CHOP promoter induction, primary screen, cell-based, unfolded protein response, luciferase reporter. CHO-K1 CHOP-promoter luciferase, tunicamycin-induced, 15-18 h. inhibition, % at 10 µM. 220,000 compounds, 3.8% hits;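 active = compounds that reduced the stress-induced luciferase reporter signal by more than about 70% of percent inhibition, limit read from the data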;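 note: 0% = tunicamycin plus vehicle and 100% = wells without tunicamycin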
# Active calls of the source: *; · = no result shown.
SMILES,EBV gp42 inh,WT yeast gro inh,MPTP block,GRIN3A LBD mod,Tb MetRS inh,CHOP inhibitor
CCOC(=O)c1cc2nc(Nc3ccc(OC)cc3)sc2s1,-29,9,-4,15*,0,70*
CCCCNC(=O)C1C2C=CC3(CN(Cc4ccccc4Cl)C(=O)C13)O2 (configuration not stated),-2,4,0,-1,0,6
CC(=O)N1N=C(c2cccc([N+](=O)[O-])c2)OC1c1cccc(Br)c1 (configuration not stated),6,66*,0,5,0,27
Cc1ccc(/C=N/NC(=O)CSc2nc3ccccc3c(=O)n2-c2ccccc2)s1,-11,4,8,4,-1,-21
COc1ccc(CNc2ncnc3sccc23)cc1OC,·,·,8,0,-1,·
CCCSc1nsc(NC(=O)C(c2ccccc2)c2ccccc2)n1,-31,-31,12,18*,-1,93*
CCOC(=O)N1CCC(N2C(=O)c3ccc(C(=O)Nc4cccc(OC)c4)cc3C2=O)CC1,·,·,-1,11*,0,·
Fc1ccc2nc(Nc3nc4cc5c(cc4s3)OCO5)sc2c1,-14,22,7,31*,0,-30
NC(=O)CC(NC(=O)Cc1cccc2ccccc12)c1ccc(N2CCN(c3ccc(F)cc3)CC2)c([N+](=O)[O-])c1 (configuration not stated),-3,·,0,-4,0,94*
O=C(COc1ccc(F)cc1)Nc1nc2c(s1)CCCC2,·,·,2,14*,0,·
O=C1C(Cl)=C(N2CCCCC2)C(=O)N1Cc1ccccc1,-4,25,2,-4,0,96*
Cc1cc(C(=O)Nc2cccc(C(=O)O)c2)oc1C,-19,13,-3,0,-1,75*
Cc1cc(C)nc(NC(=S)NC(=O)c2ccccc2F)n1,·,·,2,1,0,·
O/N=C\c1ccc2noc(-c3ccc(Cl)cc3)c2c1,·,·,1,32*,-1,·
CCCOc1ccc(N2C(=O)CC(SCCc3nc4ccccc4[nH]3)C2=O)cc1 (configuration not stated),2,-3,1,-12,2,25
CC(C)CC(=O)NC(c1cccs1)c1ccc2cccnc2c1O (configuration not stated),6,0,1,-9,0,79*
CCOP(=O)(OCC)C(Nc1cccc(C(F)(F)F)c1)c1ccc(Br)cc1 (configuration not stated),-5,80*,·,·,·,35
Cc1ccc(N(CCC(=O)O)S(=O)(=O)c2ccccc2)cc1,10,25,-1,-2,-1,20
O=C(O)/C=C/C(=O)N1CCN(C(c2ccccc2)c2ccccc2)CC1,-3,·,0,-1,0,12
CCN(CC)c1ccc(/C=N/NC(=O)Nc2ccccc2)cc1,-2,52,1,-7,0,-20
O=C1/C(=C/Nc2ccc3c(c2)OCO3)CCc2ccccc21,-15,62*,6,-4,-1,77*
CC(=O)Nc1sc2c(c1-c1nc3ccccc3s1)CCN(C(C)C)C2,-19,58*,22,4,-1,-2
Cc1ccc(NS(=O)(=O)c2ccc(C(=O)NCc3ccccn3)cc2)cc1,·,·,0,14*,0,·
O=C(NCCN1CCOCC1)c1ccc(Cl)c(S(=O)(=O)N2CCCCC2)c1,·,·,0,0,0,·
CCCCN(Cc1ccco1)C(=O)Cn1ncc2c(=O)oc3ccc(C)cc3c21,-6,5,0,-2,-1,52
CCn1c(=O)c(=O)n(CC)c2cc(S(=O)(=O)Nc3cccc(OC)c3)ccc21,-1,8,-2,0,-1,24
CCOc1ccccc1-c1nc(-c2ccc(NC(=O)Cc3ccc(OC)cc3)cc2)no1,-14,8,2,8,-1,19
CN(C)c1nc(N)nc(CSc2nc3c(c(=O)n(C)c(=O)n3C)n2Cc2ccccc2F)n1,-5,-5,-1,-1,0,72*
S=c1[nH]nc(-c2cc(-c3ccccc3)n[nH]2)n1/N=C/c1ccccc1,-14,·,8,-9,0,51
